Substitutions are numbered along the chain they refer to. Several values for one entry are separate records, joined by “and”; a condition that tells them apart may be missing. Equal values may be shown once.
Experiments:
MDA-MB-231 cells = assay: MDA-MB-231 cell proliferation assay; type: cell-based, human
[1] = target: T1, recombinant GAC (residues 128-603) (Mus musculus, UniProt D3Z7P3); assay: Recombinant GAC two-step glutaminase assay; type: biochemical; conditions: for inhibition of phosphate-activated enzyme: GAC activated by inorganic phosphate before inhibitor
T1 sequence (D3Z7P3 128-603 isoform D3Z7P3-2): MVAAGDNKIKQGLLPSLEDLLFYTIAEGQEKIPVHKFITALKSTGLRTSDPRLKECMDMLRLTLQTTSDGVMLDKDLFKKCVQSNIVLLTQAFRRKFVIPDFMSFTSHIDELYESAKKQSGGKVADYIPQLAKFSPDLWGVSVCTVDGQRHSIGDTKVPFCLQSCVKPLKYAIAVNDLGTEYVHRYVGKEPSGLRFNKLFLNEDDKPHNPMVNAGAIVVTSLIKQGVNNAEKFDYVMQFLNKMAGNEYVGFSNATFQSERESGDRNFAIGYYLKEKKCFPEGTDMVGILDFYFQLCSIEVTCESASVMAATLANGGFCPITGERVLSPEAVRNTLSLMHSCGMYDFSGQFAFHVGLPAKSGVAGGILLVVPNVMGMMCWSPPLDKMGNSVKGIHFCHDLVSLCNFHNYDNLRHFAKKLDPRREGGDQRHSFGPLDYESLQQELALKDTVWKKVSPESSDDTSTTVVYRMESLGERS

[2] = target: T2, full-length wild-type GAC (Δ72 GAC) (Mus musculus, UniProt D3Z7P3); assay: Recombinant protein assay with full-length wild-type GAC; type: biochemical
T2 sequence (D3Z7P3 72-603 isoform D3Z7P3-2): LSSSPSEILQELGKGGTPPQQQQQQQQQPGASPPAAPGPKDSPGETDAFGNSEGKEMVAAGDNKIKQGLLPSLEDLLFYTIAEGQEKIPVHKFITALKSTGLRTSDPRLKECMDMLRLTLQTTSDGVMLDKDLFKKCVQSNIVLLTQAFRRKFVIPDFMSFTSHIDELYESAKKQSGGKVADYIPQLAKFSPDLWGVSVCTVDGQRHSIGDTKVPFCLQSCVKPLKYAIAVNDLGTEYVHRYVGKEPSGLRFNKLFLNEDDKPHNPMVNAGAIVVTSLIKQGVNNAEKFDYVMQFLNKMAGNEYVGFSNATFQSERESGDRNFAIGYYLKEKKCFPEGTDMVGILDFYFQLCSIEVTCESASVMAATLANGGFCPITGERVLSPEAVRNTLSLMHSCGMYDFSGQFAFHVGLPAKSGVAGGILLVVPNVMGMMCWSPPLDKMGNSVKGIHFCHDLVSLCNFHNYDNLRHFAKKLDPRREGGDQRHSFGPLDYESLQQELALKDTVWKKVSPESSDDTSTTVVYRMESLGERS
How it was run: (§1)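 Mouse GAC residues 72-603 in pET28a, wild type or site-directed mutant. Inhibitor in DMSO mixed with 50 nM enzyme and 21 mM glutamine in pH 8.6 Tris-acetate, then inorganic phosphate (136 mM) added; 10 min at 37°C; acid quench. Glutamate read by glutamate dehydrogenase/NAD coupling, A340 after 45 min room temperature against NAD-free blank; duplicates. IC50 from fixed-slope inhibitor curve fit.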

R539L GAC mutant = target: T3, R539L GAC mutant (Mus musculus, UniProt D3Z7P3, R539L); assay: Recombinant protein assay with R539L GAC mutant; type: biochemical; conditions: concentrations up to 50 μM
T3 sequence (D3Z7P3 72-603 isoform D3Z7P3-2 R539L): T2 sequence (D3Z7P3 72-603 isoform D3Z7P3-2) with R468L
How it was run: as §1

F532L GAC mutant = target: T4, F532L GAC mutant (Mus musculus, UniProt D3Z7P3, F532L); assay: Recombinant protein assay with F532L GAC mutant; type: biochemical; conditions: concentrations up to 50 μM
T4 sequence (D3Z7P3 72-603 isoform D3Z7P3-2 F532L): T2 sequence (D3Z7P3 72-603 isoform D3Z7P3-2) with F461L
How it was run: as §1

| IC50 (MDA-MB-231 cells; MDA-MB-231 cell proliferation) | IC50 (MDA-MB-231 cells; Homo sapiens, MDA-MB-231) | inhibition at 10 µM [1] | inhibition at 25 µM [1] | inhibition at 50 µM [1] | IC50 ([1]; IC50, GAC 50 nM, glutamine 21 mM, phosphate 136 mM, 10 min, fixed slope inhibitor model, shorter GAC construct) | IC50 [2] | inhibition of mutant (R539L GAC mutant) | inhibition of mutant (F532L GAC mutant) | Compound | inhibition of phosphate-activated enzyme [1] |
| --- | --- | --- | --- | --- | --- | --- | --- | --- | --- | --- |
| 3 µM |  |  |  |  |  |  |  |  | O=C(Cc1ccccc1)Nc1nnc(CCSCCc2nnc(NC(=O)Cc3ccccc3)s2)s1 [BPTES, reference compound] | able to do so |
|  | 4.2 µM | 21 ± 5% | 94 ± 1% | 95 ± 1% | 9.3 µM and ~10 µM | 19 µM | detectable inhibition was not observed | detectable inhibition was not observed | CN(C)c1ccc(C2Nc3ccc4ccccc4c3C3=C2C(=O)CC(C)(C)C3)cc1Br (centres unmarked) [compound 968, 5-(3-bromo-4-(dimethylamino)phenyl)-2,2-dimethyl-2,3,5,6-tetrahydrobenzo[a]phenanthridin-4(1H)-one] | unable to inhibit the phosphate-activated enzyme |
